Mcl1 Noxa PPI = Mcl-1/Noxa interaction inhibition | Q07820 | TR-FRET Mcl-1/Noxa peptide binding, 2 h | inhibition, % at 21.7 µM | hit rate 1.5% among 220,000 | AID 1022;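 active = compounds that cut the protein-peptide binding signal by more than 50% relative to plate controls in a single-dose test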;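 also: His-tagged Mcl-1 with rhodamine Noxa BH3 peptide and terbium anti-His antibody; 0% = Mcl-1 plus Noxa peptide wells and 100% = peptide-only wells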
MCL1 BIM primary = MCL1-BIM-BH3 interaction inhibition (human) | Q07820 | GST-MCL1 / FITC-Bim-BH3 fluorescence polarization | inhibition, % at 10.9 µM | hit rate 0.68% among 320,000 | AID 2057;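 active = inhibition above the mean inhibition of all tested compounds plus 3 SD, set per campaign, cut at about 40% in these data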;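 also: 0% = DMSO wells and 100% = unlabeled Bim-BH3 peptide control; higher means more loss of mP so more displacement of Bim peptide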
Mcl1-Bid inh = disrupts binding of human Mcl-1 to Bid peptide; TR-FRET Mcl-1/Bid-Dy647 peptide binding, 1536-well; inhibition, % at 21.7 µM; AID 1021; hit rate 0.97% among 220,000;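 active = compounds that cut the binding signal by more than half at the single screening dose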;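 also: His-tagged Mcl-1 with europium anti-His antibody binding Bid BH3 peptide; 0% = Mcl-1 plus peptide wells and 100% = peptide-only wells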
EBV gp42 inh = EBV gp42 inhibition; Fluorescence polarization binding assay, mP read-out; hit rate 0.42% among 220,000; inhibition, % (tested at 21.74 µM); Q1HVG2; in the data active = inhibition above about 50%
Target sequence (Q1HVG2 whole entry, looked up): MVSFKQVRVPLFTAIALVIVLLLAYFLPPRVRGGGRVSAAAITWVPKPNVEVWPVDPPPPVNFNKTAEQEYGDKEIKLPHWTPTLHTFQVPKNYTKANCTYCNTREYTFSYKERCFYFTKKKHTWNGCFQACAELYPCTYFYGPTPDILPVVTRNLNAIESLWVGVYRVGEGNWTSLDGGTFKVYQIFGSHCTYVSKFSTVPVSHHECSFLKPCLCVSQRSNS
Bim-Mcl-1 = inhibitors of Bim-Mcl-1 interaction, human; Q07820; Bead-based flow cytometry, Bim peptide-Mcl-1 binding; hit rate 0.1% among 190,000; inhibition, % at 10 µM; in the data active = inhibition above about 40%;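 also: 0% = no compound tracer wells and 100% = peptide blocker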
RBBP9 inhibitor = human RBBP9 hydrolase inhibition. O75884. recombinant RBBP9, FP-Rh probe fluorescence polarization. inhibition, % at 7.94 µM. hit rate 0.2% among 220,000;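 active = inhibition above the campaign mean of all tested compounds plus 3 SD, cut at about 14% in these data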;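 also: plate controls were DMSO wells with RBBP9 for no effect and wells lacking RBBP9 protein for full effect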
Target sequence (O75884 whole entry, looked up): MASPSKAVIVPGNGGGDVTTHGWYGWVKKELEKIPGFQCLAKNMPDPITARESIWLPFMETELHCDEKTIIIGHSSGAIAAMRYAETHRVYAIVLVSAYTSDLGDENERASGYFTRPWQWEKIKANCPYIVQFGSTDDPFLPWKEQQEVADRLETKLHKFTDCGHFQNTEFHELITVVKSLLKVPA
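System: RBBP9 protein | Quantity: 2.5 µM RBBP9 dispensing solution, before mixing | Reagent: FP-Rh probe, 375 nM dispensing solution | Timing: Enzyme-compound preincubation 30 min, then probe labeling 45 min, 25 °C | Measured by: Fluorescence polarization | Read-out: % inhibition | Replication: One well per compound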
* hit, by the source's call; . = not tested or not shown; + = active, no number. Only some compounds are listed: those with a hit (about 2.2% of all), similar ones and a draw of the others.

SMILES	Mcl1 Noxa PPI	MCL1 BIM primary	Mcl1-Bid inh	EBV gp42 inh	Bim-Mcl-1	RBBP9 inhibitor
CC(=O)Nc1ccc(N2CCN(C(=O)c3cccs3)CC2)cc1	9	10	-19	-18	-3	-2
CCOc1cc(C2C3=C(CCCC3=O)NC3=C2C(=O)CCC3)cc(Cl)c1O	37	8	-25	-18	-3	.
O=C(O)c1cc(Cl)c2c(c1)[C@@H]1C=CC[C@@H]1[C@H](c1ccc(S(=O)(=O)N3CCOCC3)cc1)N2	23	48*	-7	-11	0	-2
COc1ccc(CNc2ncc(-c3ccc(Cl)cc3)n2C)c(OC)c1OC	.	-7	.	.	.	.
Cc1ccc(-c2cc(C(=O)Nc3ccccc3C)c3ccccc3n2)o1	66*	16	12	-8	-2	-1
O=c1cc(-c2ccc([N+](=O)[O-])cc2)nc2cc(-c3ccc(Cl)cc3)[nH]n12	97*	-2	87*	83*	-4	4
COc1ccc(C(=O)NCCc2nnc3ccc(SCC(=O)N4CCCCC4)nn23)cc1	.	0	.	.	.	.
COc1cc([N+](=O)[O-])ccc1NC(=O)COC(=O)c1ccc(NC(N)=O)cc1	72*	26	61*	-2	.	-5
COc1ccc2[nH]c3c(c2c1)CCN1C(=O)N([C@@H](C)C(=O)NCc2ccc(C)cc2)C(=O)[C@]31C	.	-7	.	.	.	.
COc1ccccc1N1C(=O)C2C(C(=O)c3ccccc3)=NN(c3ccccc3)C2C1=O (configuration not stated)	-182	-8	-12	72*	.	-3
COc1ccc(CN2C(=O)c3cccnc3C2O)cc1 (configuration not stated)	25	2	92*	-11	0	-7
CCN(CC)c1ccc(NC(=O)OC)cc1	68*	-13	-53	-24	3	-4
CCc1ccc(CN(C)C(=O)c2ccc3c(c2)OCCO3)cc1	.	-2	.	.	.	.
CC(=O)c1cn(N2CCCCC2)c(=O)[nH]c1=O	.	-7	.	.	.	.
O=C(Nc1ccc(N2CCCC2)cc1)C(Cl)c1ccccc1 (configuration not stated)	56*	11	-69	-10	0	1
C#CCOCCOCCOCCNc1nc(N2CCN(C(=O)[C@H](CCC(=O)O)n3cc(C(N)CC(C)C)nn3)CC2)nc(N2CCN(C(=O)[C@H](CCC(=O)O)n3cc(C(N)[C@H](C)CC)nn3)CC2)n1 (some centres not stated)	36	3	76*	-6	1	2
Cc1cc(/C=C2/C(=O)NN(c3ccccc3)C2=O)c(C)n1-c1cccc(O)c1	87*	8	-20	5	-7	-3
O=C(O)CC1Sc2ccccc2NC1=O (configuration not stated)	11	-6	-22	-16	3	-5
COCCN1C(=O)C(=O)/C(=C(/O)c2ccc(S(=O)(=O)N3CCOCC3)cc2)C1c1cccc(Cl)c1 (configuration not stated)	40	-3	66*	-9	.	-3
COC(=O)c1c(C)[nH]c(C(=O)CSc2ncnc3sc(-c4ccccc4)cc23)c1C	25	0	-4	2	-4	-5
CCOC(=O)c1cc2c(=O)n3ccccc3nc2n(Cc2ccco2)c1=NC(=O)c1cccnc1	51*	18	-71	3	3	2
Cc1cc(/C=N/NC(=O)c2cccs2)c(C)n1-c1ccccc1	8	-2	87*	-22	-136	-4
Cc1ccnc2nc(C(=O)OCC(=O)N(CC(C)C)C3CCS(=O)(=O)C3)nn12 (configuration not stated)	.	0	.	.	.	.
O=C(CSc1ccc(-c2ccco2)nn1)c1cccc([N+](=O)[O-])c1	33	66*	-45	-5	-1	-7
COc1ccc(Cn2c(CCC(=O)NCc3ccco3)nc3cccnc32)cc1	65*	-3	-44	-20	-3	3
SMILES	Mcl1 Noxa PPI	MCL1 BIM primary	Mcl1-Bid inh	EBV gp42 inh	Bim-Mcl-1	RBBP9 inhibitor
CC(NC(=O)CCC(=O)c1ccc(F)cc1)C1CC2CCC1C2 (configuration not stated)	5	-5	-5	-13	1	4
O=C1N/C(=N\N=C\c2ccc3ncccc3c2)SC1Cc1ccc(SC(F)F)cc1 (configuration not stated)	13	4	52*	27	-3	-1
COc1cccc(Nc2nc(NCC3CCCO3)c3ccccc3n2)c1 (configuration not stated)	41	-4	92*	-1	2	5
CCN(C(=O)Cn1nc(C)c([N+](=O)[O-])c1C)c1c(N)n(Cc2ccccc2)c(=O)[nH]c1=O	.	1	.	.	.	.
N#Cc1cc(-c2ccccc2)nn1-c1ccccc1	97*	43*	27	-32	5	-10
CC(=O)c1cccc(NC(=O)CSc2ccc(-c3ccco3)nn2)c1	.	10	.	.	.	.
Cn1c(=O)c2c(nc(Cc3ccc(N)cc3)n2C)n(C)c1=O	12	-4	98*	-10	.	-1
O=C(/C=C/c1ccco1)Nc1ccc(N2CCCC2)cc1	64*	8	-61	5	-2	3
Nc1ccc(C(=O)Nc2nc3ccccc3s2)cc1	6	7	-17	1	-2	-10
COc1cc(-c2nc3cnccn3c2Nc2ccc(C)cc2)ccc1O	18	-2	-46	-5	2	0
Cc1ccc(/C=C2\Sc3ccccc3C2=O)s1	21	6	-18	94*	-1	-6
Cc1cc(-c2ccc(N=Nc3c(S(=O)(=O)O)cc4cc(S(=O)(=O)O)cc(N)c4c3O)c(C)c2)ccc1N=Nc1c(S(=O)(=O)O)cc2cc(S(=O)(=O)O)cc(N)c2c1O	.	96*	.	.	.	.
COc1ccc2ccccc2c1C1CC(=O)N2CN(C3CCCCC3)CSC2=C1C#N (configuration not stated)	63*	-19	-6	-27	-8	2
COc1ccc(OC)c(CN2CCN(C(=O)c3ccc(S(=O)(=O)Nc4ccccc4F)cc3)CC2)c1	.	-2	.	.	.	.
CN(C)S(=O)(=O)c1ccc(Cl)c(NC(=O)CSc2nnnn2-c2ccc(O)cc2)c1	22	.	56*	-3	-2	-4
CC1=NN(c2ccc(Cl)c(C(=O)O)c2)C(=O)/C1=C\c1ccc(-c2ccc(C(=O)O)cc2)o1	39	.	-93	18	2	-8
Cc1cccc(OC(C)C(=O)NC2CCS(=O)(=O)C2)c1C (configuration not stated)	.	5	.	.	.	.
CC(=O)Nc1ccc(/C=C2\Sc3ccccc3C2=O)cc1	25	-11	3	0	.	3
COc1cc2c(cc1NC(=O)CSc1nccn1C)oc1ccccc12	57*	-3	-3	-3	0	2
CSc1nc2ccc3nc(NC(=O)c4ccc(Cl)s4)sc3c2s1	52*	-1	66*	13	1	-10
O=c1/c(=C/c2ccc(O)c([N+](=O)[O-])c2)sc2nc3ccccc3n12	80*	.	28	8	-2	0
COc1ccccc1N1C(=O)CC(Sc2ccccc2N)C1=O (configuration not stated)	-7	-5	-5	-10	.	1
COc1cc(/C=C(/C#N)c2nc3ccccc3[nH]2)ccc1OCC(=O)Nc1ccccc1C(C)C	34	-1	59*	-4	16	-10
O=C1NN(c2ccccc2)C(=O)/C1=C/c1ccc(-c2ccc(C(=O)O)cc2)o1	.	29	.	.	.	.
O=C(CCn1cnc(-c2ccccc2)c1-c1ccccc1)N/N=C/c1ccccc1O	-59	15	-77	-16	-1	-2
O=C(COC(=O)C1CCN(S(=O)(=O)c2cc([N+](=O)[O-])ccc2Cl)CC1)Nc1ncc(Cl)cc1Cl	69*	33	-10	-10	0	-4
COc1ccccc1/C=C/C=N/NC(=O)c1ccccn1	11	3	-7	-11	-5	-12
